mIAP block – blocks mouse intestinal alkaline phosphatase | AID 2806 | inhibition, % at 10 µM | actives 0.2% (n = 330,000) | purified mouse IAP, CDP-Star luminescence, 30 min;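 active = inhibition of at least 40% at 10 µM in the primary screen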
hIAP activ – increases human intestinal alkaline phosphatase activity; AID 2524; activation factor at 10 µM; purified human IAP, CDP-Star luminescence, 30 min; hits give high values; 1 = vehicle-only enzyme, 0 = enzyme-free background; P09923; actives 0.16% (n = 330,000);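 active = activation factor of the enzyme at least 2-fold when tested at 20 µM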
Target sequence (P09923 whole entry, looked up): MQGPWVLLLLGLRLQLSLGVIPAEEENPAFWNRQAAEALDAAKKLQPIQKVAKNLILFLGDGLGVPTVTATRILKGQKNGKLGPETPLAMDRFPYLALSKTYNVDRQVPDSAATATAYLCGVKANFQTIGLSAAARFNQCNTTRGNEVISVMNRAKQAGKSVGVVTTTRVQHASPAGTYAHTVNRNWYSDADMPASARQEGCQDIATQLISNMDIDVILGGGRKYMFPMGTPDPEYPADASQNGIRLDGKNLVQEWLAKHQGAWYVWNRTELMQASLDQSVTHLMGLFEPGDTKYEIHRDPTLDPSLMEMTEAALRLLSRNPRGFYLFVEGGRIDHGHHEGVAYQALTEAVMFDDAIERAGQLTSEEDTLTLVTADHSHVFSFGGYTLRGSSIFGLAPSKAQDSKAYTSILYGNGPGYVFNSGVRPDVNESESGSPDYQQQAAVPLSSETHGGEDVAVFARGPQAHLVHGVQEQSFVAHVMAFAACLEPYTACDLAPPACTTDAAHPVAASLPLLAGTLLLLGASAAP
mIAP activ – increases mouse intestinal alkaline phosphatase activity; muIAP, CDP-Star luminescence, 30 min; hits give high values; 1 = vehicle-only enzyme signal, 0 = enzyme-free wells; activation factor at 10 µM; actives 0.24% (n = 330,000);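 active = activation factor of at least 2 at 20 µM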
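System: Mouse IAP enzyme | Also added: CDP-Star substrate | Dosing: Compounds dispensed in DMSO | Schedule: 30 min enzyme-substrate-compound incubation at room temperature | Technique: Chemiluminescence readout | Control set: DMSO-only wells and no-enzyme negative control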
hIAP block – blocks human intestinal alkaline phosphatase | purified IAP, CDP-Star luminescence, 30 min | inhibition, % at 10 µM | actives 0.12% (n = 330,000) | AID 2544;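 active = inhibition reaching a set limit with compound at 10 µM in the primary screen, cut at about 35% in these data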
bIAP act – increases bovine intestinal alkaline phosphatase activity. purified bovine IAP, CDP-star luminescence, 30 min; hits give high values; fold of DMSO-control signal, blank-subtracted. activation factor at 20 µM. actives 0.17% (n = 200,000);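 active = activation factor of 2 or more at 20 µM, a signal rise over negative controls twice the positive control's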
bIAP inhibitor – intestinal alkaline phosphatase (bovine) inhibition | purified bovine IAP, CDP-star luminescence, 30 min | inhibition, % at 20 µM | 190,000 tested, under 10 active | AID 1019;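 active = over 50% inhibition of intestinal alkaline phosphatase at 20 µM in the single-dose screen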
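Incubation: 30 min reaction at room temperature / Material: purified bovine intestinal alkaline phosphatase (IAP) enzyme / Input: enzyme at 1/65,000,000 dilution / Dosing: 20 µM single dose / Signal: CDP-star luminescence signal / Reagent: CDP-star chemiluminescent phosphatase substrate, 30 µM final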
A number is an active result. Most compounds without a hit are left out; they make up all but 0.79% or so of the library.

What do the screens show for `S=C(NCc1ccccc1)Nc1cccc(Cl)c1`?
mIAP block: inactive; hIAP activ: inactive; mIAP activ: 2.3; hIAP block: inactive; bIAP act: inactive; bIAP inhibitor: inactive

Results for CCc1ccc(N=Nc2ccc(O)c3[nH]cnc23)cc1 ?
mIAP block: 40.1; hIAP activ: inactive; mIAP activ: inactive; hIAP block: inactive

Results for Fc1ccccc1N1CC(c2ccccc2)C(c2cccs2)=N1 (configuration not stated) ?
mIAP block: inactive; hIAP activ: inactive; mIAP activ: 2.2; hIAP block: inactive; bIAP act: inactive; bIAP inhibitor: inactive

What do the screens show for `Cc1ccc(CN2CCSc3ccc(C(=O)NC4CCCC4)cc32)cc1`?
mIAP block: inactive; hIAP activ: inactive; mIAP activ: inactive; hIAP block: inactive

What do the screens show for `COc1cccc(OCCNC(=O)Nc2cc(F)c(F)cc2Cl)c1`?
mIAP block: inactive; hIAP activ: inactive; mIAP activ: 2.33; hIAP block: inactive; bIAP act: inactive; bIAP inhibitor: inactive

What do the screens show for `Cc1ccc(CC(=O)Nc2ncc([N+](=O)[O-])s2)cc1`?
mIAP block: inactive; hIAP activ: inactive; mIAP activ: inactive; hIAP block: inactive; bIAP act: inactive; bIAP inhibitor: inactive

What do the screens show for `Cc1cc(-c2csc(NC(=O)c3ccc(C#N)cc3)n2)c(C)n1Cc1ccco1`?
mIAP block: 41; hIAP activ: inactive; mIAP activ: inactive; hIAP block: inactive; bIAP act: inactive; bIAP inhibitor: inactive

What do the screens show for `Cc1ccc(NC(=O)CCCN2C(=O)/C(=C/C=C/c3ccccc3)SC2=S)cc1`?
mIAP block: inactive; hIAP activ: inactive; mIAP activ: inactive; hIAP block: inactive; bIAP act: inactive; bIAP inhibitor: inactive

What do the screens show for `Cc1cc(N(C)C)ccc1N=Nc1ccc2ncccc2c1`?
mIAP block: inactive; hIAP activ: inactive; mIAP activ: inactive; hIAP block: 40

What do the screens show for `COCCNS(=O)(=O)c1ccc2c(c1)oc(=O)c1cc(S(=O)(=O)NCCOC)ccc12`?
mIAP block: inactive; hIAP activ: inactive; mIAP activ: inactive; hIAP block: inactive; bIAP act: inactive; bIAP inhibitor: inactive

How did CC(C(=O)NCc1ccco1)n1ccc2cc(S(=O)(=O)N3CCCC3)ccc21 (configuration not stated) do in these assays?
mIAP block: inactive; hIAP activ: inactive; mIAP activ: inactive; hIAP block: inactive

How did C=CCNC(=O)/C=C/c1c(F)cccc1Cl do in these assays?
mIAP block: inactive; hIAP activ: inactive; mIAP activ: inactive; hIAP block: inactive; bIAP act: 2.7; bIAP inhibitor: inactive

What do the screens show for `CC(C)C1N(C(N)=S)N=CC1(C)C` (configuration not stated)?
mIAP block: inactive; hIAP activ: inactive; mIAP activ: inactive; hIAP block: inactive

What do the screens show for `CN(C)Cc1ccccc1Sc1cccc2ccccc12`?
bIAP act: 2.3; bIAP inhibitor: inactive

How did FC(F)(F)c1cccc(NC(=S)NNC(=S)Nc2ccc(Cl)cc2)c1 do in these assays?
mIAP block: inactive; hIAP activ: inactive; mIAP activ: inactive; hIAP block: inactive

What do the screens show for `O=C(N/N=C/c1cccs1)c1[nH]ncc1Br`?
mIAP block: inactive; hIAP activ: inactive; mIAP activ: inactive; hIAP block: inactive

Results for Cc1ccc(NC(=O)C2CCCN2C(=O)OC(C)(C)C)cc1C (configuration not stated) ?
mIAP block: inactive; hIAP activ: inactive; mIAP activ: inactive; hIAP block: inactive

What do the screens show for `C=CCn1c(SCC(=O)c2ccc(O)c(O)c2)nnc1-c1ccccc1OC`?
mIAP block: inactive; hIAP activ: inactive; mIAP activ: inactive; hIAP block: inactive; bIAP act: inactive; bIAP inhibitor: inactive

How did Cc1cc(C)cc(NC(=S)NCc2ccc3[nH]c4c(c3c2)CCCC4)c1 do in these assays?
mIAP block: inactive; hIAP activ: inactive; mIAP activ: 2.8; hIAP block: inactive; bIAP act: inactive; bIAP inhibitor: inactive

Results for CC(NC(=O)CN(C)Cc1nc2ccccc2c(=O)[nH]1)c1ccccc1 (configuration not stated) ?
mIAP block: inactive; hIAP activ: inactive; mIAP activ: inactive; hIAP block: inactive; bIAP act: 2.1; bIAP inhibitor: inactive

Results for Cc1ccc(NC(=O)C(Cc2ccccc2)NC(=O)OCc2ccccc2)cc1C (configuration not stated) ?
mIAP block: inactive; hIAP activ: inactive; mIAP activ: 2.11; hIAP block: inactive; bIAP act: inactive; bIAP inhibitor: inactive

How did C[C@H](CO)N1C[C@H](C)[C@@H](CN(C)S(=O)(=O)c2ccccc2)Oc2ccc(NC(=O)C3CC3)cc2C1=O do in these assays?
mIAP block: inactive; hIAP activ: inactive; mIAP activ: inactive; hIAP block: inactive

What do the screens show for `Cn1c(CNC(=O)CNC(=O)c2cccc(F)c2)cc(=O)n(C)c1=O`?
mIAP block: inactive; hIAP activ: inactive; mIAP activ: inactive; hIAP block: inactive

How did Cc1ccc(N2C(=O)N(CC(=O)N3c4ccccc4CC3C)C(=O)C2C)cc1 (configuration not stated) do in these assays?
mIAP block: inactive; hIAP activ: inactive; mIAP activ: inactive; hIAP block: inactive

Results for COC(=O)c1cccc(NC(=O)NC23CC4CC(CC(C4)C2)C3)c1 ?
mIAP block: inactive; hIAP activ: inactive; mIAP activ: 2.6; hIAP block: inactive; bIAP act: inactive; bIAP inhibitor: inactive

Results for CC1(C2CC2)NC(=O)N(CC(=O)Nc2ccccc2F)C1=O (configuration not stated) ?
mIAP block: inactive; hIAP activ: inactive; mIAP activ: inactive; hIAP block: inactive

What do the screens show for `COc1cccc(-c2cccc(NC(=O)C3CCN(Cc4cnn(C)c4)CC3)c2)c1`?
mIAP block: inactive; hIAP activ: inactive; mIAP activ: inactive; hIAP block: inactive

Results for Cc1ccc(C(O)c2nc3ccccc3n2C(C)C)cc1 (configuration not stated) ?
mIAP block: inactive; hIAP activ: inactive; mIAP activ: inactive; hIAP block: inactive; bIAP act: 2.5; bIAP inhibitor: inactive

Results for O=C(Cc1ccccc1Cl)Nc1cccc(S(=O)(=O)N2CCCCCC2)c1 ?
mIAP block: inactive; hIAP activ: inactive; mIAP activ: 2.13; hIAP block: inactive

Results for c1ccc(Cn2c(CNc3nc4ccccc4n3CCN3CCCCC3)nc3ccccc32)cc1 ?
mIAP block: inactive; hIAP activ: inactive; mIAP activ: inactive; hIAP block: inactive; bIAP act: inactive; bIAP inhibitor: inactive

How did COc1ccc(CN2C(=NC(=O)C3CCCO3)SC3CS(=O)(=O)CC32)cc1 (configuration not stated) do in these assays?
mIAP block: inactive; hIAP activ: inactive; mIAP activ: inactive; hIAP block: inactive

Results for COc1cccc(NC(=O)NCCCSC2CCCCC2)c1 ?
mIAP block: inactive; hIAP activ: inactive; mIAP activ: 2.3; hIAP block: inactive; bIAP act: inactive; bIAP inhibitor: inactive

Screens from PubChem BioAssay.
